In ChEMBL document CHEMBL3286203, “Reactive oxygen species (ROS) inducible DNA cross-linking agents and their effect on cancer cells and normal lymphocytes” (J Med Chem, 2014):
The source made the active and inactive calls. The calls are words filed in the database; no cut-off is given here.

What was measured:
[1] = system: CCRF-CEM; experiment: Cytotoxicity against human CCRF-CEM cells assessed as growth inhibition at 10 uM after 48 hrs by SRB assay; type: functional, cell-based
Method in brief: (§1)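 NCI DTP 60-cell-line screen run at the NCI. Cells were grown in RPMI 1640 with 5% FBS and 2 mM L-glutamine. They were seeded at 5000–40 000 cells/well depending on doubling time and grown in two plates per line. Each was exposed to a single 10 μM dose for 48 h at 37 °C, 5% CO2, 95% air, 100% humidity. Read-out was percent growth.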

[2] = system: HT-29; experiment: Cytotoxicity against human HT-29 cells assessed as growth inhibition at 10 uM after 48 hrs by SRB assay; type: functional, cell-based; method in brief: as §1
[3] = system: SF-539; experiment: Cytotoxicity against human SF539 cells assessed as growth inhibition at 10 uM after 48 hrs by SRB assay; type: functional, cell-based
Method in brief: (§2)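 Single-dose screen run by the NCI Developmental Therapeutics Program (NCI-60). Cells were grown in RPMI 1640 with 5% fetal bovine serum and 2 mM L-glutamine. They were plated at 5000–40 000 cells/well, depending on doubling time. Each line was run in two plates and exposed to 10 μM drug for 48 h at 37 °C, 5% CO2, 100% humidity. Read-out was growth percent.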

[4] = system: KM12; experiment: Cytotoxicity against human KM12 cells assessed as growth inhibition at 10 uM after 48 hrs by SRB assay; type: functional, cell-based; method in brief: as §1
[5] = system: MDA-MB-468; experiment: Cytotoxicity against human MDA-MB-468 cells assessed as growth inhibition at 10 uM after 48 hrs by SRB assay; type: functional, cell-based; method in brief: as §2
[6] = system: Malme-3M; experiment: Cytotoxicity against human MALME-3M cells assessed as growth inhibition at 10 uM after 48 hrs by SRB assay; type: functional, cell-based; method in brief: as §1
[7] = system: OVCAR-4; experiment: Cytotoxicity against human OVCAR4 cells assessed as growth inhibition at 10 uM after 48 hrs by SRB assay; type: functional, cell-based; method in brief: as §2
[8] = system: EKVX; experiment: Cytotoxicity against human EKVX cells assessed as growth inhibition at 10 uM after 48 hrs by SRB assay; type: functional, cell-based; method in brief: as §1
[9] = system: HCC 2998; experiment: Cytotoxicity against human HCC2998 cells assessed as growth inhibition at 10 uM after 48 hrs by SRB assay; type: functional, cell-based; method in brief: as §1
[10] = system: HOP-62; experiment: Cytotoxicity against human HOP62 cells assessed as growth inhibition at 10 uM after 48 hrs by SRB assay; type: functional, cell-based; method in brief: as §1
[11] = system: BT-549; experiment: Cytotoxicity against human BT549 cells assessed as growth inhibition at 10 uM after 48 hrs by SRB assay; type: functional, cell-based; method in brief: as §1
[12] = system: UO-31; experiment: Cytotoxicity against human UO31 cells assessed as growth inhibition at 10 uM after 48 hrs by SRB assay; type: functional, cell-based
Method in brief: (§3)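 NCI-60 DTP human tumour line screen. Cells grown in RPMI 1640 with 5% fetal bovine serum and 2 mM L-glutamine, plated at 5000–40 000 cells/well according to doubling time. Single dose of 10 μM for 48 h at 37 °C, 5% CO2, 95% air, 100% humidity, two plates per line. Read-out is growth percent.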

[13] = system: SR; experiment: Cytotoxicity against human SR cells assessed as growth inhibition at 10 uM after 48 hrs by SRB assay; type: functional, cell-based; method in brief: as §3
[14] = system: MDA-MB-435; experiment: Cytotoxicity against human MDA-MB-435 cells assessed as growth inhibition at 10 uM after 48 hrs by SRB assay; type: functional, cell-based; method in brief: as §2
[15] = system: IGROV-1; experiment: Cytotoxicity against human IGROV1 cells assessed as growth inhibition at 10 uM after 48 hrs by SRB assay; type: functional, cell-based; method in brief: as §1
[16] = system: NCI-H23; experiment: Cytotoxicity against human NCI-H23 cells assessed as growth inhibition at 10 uM after 48 hrs by SRB assay; type: functional, cell-based; method in brief: as §2
[17] = system: MOLT-4; experiment: Cytotoxicity against human MOLT4 cells assessed as growth inhibition at 10 uM after 48 hrs by SRB assay; type: functional, cell-based; method in brief: as §2
[18] = system: HOP-92; experiment: Cytotoxicity against human HOP92 cells assessed as growth inhibition at 10 uM after 48 hrs by SRB assay; type: functional, cell-based; method in brief: as §1
[19] = system: SK-MEL-28; experiment: Cytotoxicity against human SK-MEL-28 cells assessed as growth inhibition at 10 uM after 48 hrs by SRB assay; type: functional, cell-based; method in brief: as §2
[20] = system: SK-OV-3; experiment: Cytotoxicity against human SKOV3 cells assessed as growth inhibition at 10 uM after 48 hrs by SRB assay; type: functional, cell-based; method in brief: as §2
[21] = system: M14; experiment: Cytotoxicity against human M14 cells assessed as growth inhibition at 10 uM after 48 hrs by SRB assay; type: functional, cell-based; method in brief: as §1
[22] = system: SN12C; experiment: Cytotoxicity against human SN12C cells assessed as growth inhibition at 10 uM after 48 hrs by SRB assay; type: functional, cell-based; method in brief: as §3
[23] = system: HL-60(TB); experiment: Cytotoxicity against human HL-60(TB) cells assessed as growth inhibition at 10 uM after 48 hrs by SRB assay; type: functional, cell-based; method in brief: as §1
[24] = system: K562; experiment: Cytotoxicity against human K562 cells assessed as growth inhibition at 10 uM after 48 hrs by SRB assay; type: functional, cell-based; method in brief: as §1
[25] = system: U-251; experiment: Cytotoxicity against human U251 cells assessed as growth inhibition at 10 uM after 48 hrs by SRB assay; type: functional, cell-based; method in brief: as §3
[26] = system: RXF 393; experiment: Cytotoxicity against human RXF393 cells assessed as growth inhibition at 10 uM after 48 hrs by SRB assay; type: functional, cell-based; method in brief: as §2
[27] = system: ACHN; experiment: Cytotoxicity against human ACHN cells assessed as growth inhibition at 10 uM after 48 hrs by SRB assay; type: functional, cell-based; method in brief: as §1
[28] = system: NCI-H522; experiment: Cytotoxicity against human NCI-H522 cells assessed as growth inhibition at 10 uM after 48 hrs by SRB assay; type: functional, cell-based; method in brief: as §2
[29] = system: 786-0; experiment: Cytotoxicity against human 786-0 cells assessed as growth inhibition at 10 uM after 48 hrs by SRB assay; type: functional, cell-based; method in brief: as §1
[30] = system: UACC-62; experiment: Cytotoxicity against human UACC62 cells assessed as growth inhibition at 10 uM after 48 hrs by SRB assay; type: functional, cell-based; method in brief: as §3
[31] = system: UACC-257; experiment: Cytotoxicity against human UACC257 cells assessed as growth inhibition at 10 uM after 48 hrs by SRB assay; type: functional, cell-based; method in brief: as §3
[32] = system: HCT-116; experiment: Cytotoxicity against human HCT116 cells assessed as growth inhibition at 10 uM after 48 hrs by SRB assay; type: functional, cell-based; method in brief: as §1
[33] = system: OVCAR-8; experiment: Cytotoxicity against human OVCAR8 cells assessed as growth inhibition at 10 uM after 48 hrs by SRB assay; type: functional, cell-based; method in brief: as §2
[34] = Induction of [32P]-labeled 49-mer oligonucleotide duplex DNA 12 with GNC sequence at terminus (unknown origin) interstrand cross-linking at 1 mM after 16 hrs by PAGE in presence of H2O2
Method in brief: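 32P-labelled 12a (1.0 μM) annealed with 1.5 equiv of 12b in 10 mM potassium phosphate pH 7 / 100 mM NaCl (65 °C for 3 min, then slow cooling). Duplex incubated with compound (final 1 μM–5 mM), with or without H2O2, in NaCl and potassium phosphate pH 8 at room temperature for 16 h. Quenched in formamide; 20% denaturing PAGE.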

[35] = system: LOX IMVI; experiment: Cytotoxicity against human LOXIMVI cells assessed as growth inhibition at 10 uM after 48 hrs by SRB assay; type: functional, cell-based; method in brief: as §1
[36] = system: SF-295; experiment: Cytotoxicity against human SF295 cells assessed as growth inhibition at 10 uM after 48 hrs by SRB assay; type: functional, cell-based; method in brief: as §2
[37] = system: MDA-MB-231; experiment: Cytotoxicity against human MDA-MB-231 cells assessed as growth inhibition at 10 uM after 48 hrs by SRB assay; type: functional, cell-based; method in brief: as §2

SMILES | growth inhibition (GI) [1] | growth inhibition (GI) [2] | growth inhibition (GI) [3] | growth inhibition (GI) [4] | growth inhibition (GI) [5] | growth inhibition (GI) [6] | growth inhibition (GI) [7] | growth inhibition (GI) [8] | growth inhibition (GI) [9] | growth inhibition (GI) [10] | growth inhibition (GI) [11] | growth inhibition (GI) [12] | growth inhibition (GI) [13] | growth inhibition (GI) [14] | growth inhibition (GI) [15] | growth inhibition (GI) [16] | growth inhibition (GI) [17] | growth inhibition (GI) [18] | growth inhibition (GI) [19] | growth inhibition (GI) [20] | also measured
CC1(C)OB(c2ccc(N(CCCl)CCBr)cc2)OC1(C)C | Active | Active | Active | Active | Active | Active | Active | Active | Active | Active | Active | Active | Active | Active | Active | Active | Active | Active | Active | Active | growth inhibition (GI) [21]: Active; growth inhibition (GI) [22]: Active; growth inhibition (GI) [23]: Active; growth inhibition (GI) [24]: Active; growth inhibition (GI) [25]: Active; growth inhibition (GI) [26]: Active; growth inhibition (GI) [27]: Active; growth inhibition (GI) [28]: Active; growth inhibition (GI) [29]: Active; growth inhibition (GI) [30]: Active; growth inhibition (GI) [31]: Active; growth inhibition (GI) [32]: Active; growth inhibition (GI) [33]: Active; Activity [34]: 37%; growth inhibition (GI) [35]: Active; growth inhibition (GI) [36]: Active; growth inhibition (GI) [37]: Active
CC1(C)OB(c2ccc(N(CCBr)CCBr)cc2)OC1(C)C | Active | Active | Active | Active | Active | Active | Active | Active | Active | Active | Active | Active | Active | Active | Active | Active | Active | Active | Active | Active | growth inhibition (GI) [21]: Active; growth inhibition (GI) [22]: Active; growth inhibition (GI) [23]: Active; growth inhibition (GI) [24]: Active; growth inhibition (GI) [25]: Active; growth inhibition (GI) [26]: Active; growth inhibition (GI) [27]: Active; growth inhibition (GI) [28]: Active; growth inhibition (GI) [29]: Active; growth inhibition (GI) [30]: Active; growth inhibition (GI) [31]: Active; growth inhibition (GI) [32]: Active; growth inhibition (GI) [33]: Active; Activity [34]: 37%; growth inhibition (GI) [35]: Active; growth inhibition (GI) [36]: Active; growth inhibition (GI) [37]: Active
